# Compound activity: PubChem BioAssay, several laboratories
# Only a selection was taken, and hits are over-represented in it overall.
# GSH fluor – GSH bead compound fluorescence profile; GSH beads flow cytometry, compound fluorescence 488/530 nm; hits give high values; fluorescence (KMESF) at 10 µM; actives 0.25% (n = 190,000); in the data active means fluorescence above about 89;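 further: glutathione beads carrying GST-tagged Bcl family fusion proteins plus one bare bead set; values are compound well signal with DMSO vehicle wells as background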
# Avidin bead fluor – avidin bead compound fluorescence profile; Avidin beads, compound fluorescence 488/530 nm, flow cytometry; hits give high values; fluorescence (KMESF) at 10 µM; actives 0.38% (n = 220,000); AID 1775; in the data active means fluorescence above about 47
# ABCB1 block – human ABCB1 inhibition, ABCG2 as counter-screen. CCRF-Adr cells, JC-1 efflux, flow cytometry. inhibition, % at 6.6 µM. actives 0.067% (n = 190,000). AID 1326; in the data active means inhibition above about 40%;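 further: 0% = vehicle and 100% = reference inhibitor; higher value means more JC-1 retained so stronger ABCB1 efflux block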
# PKD1 inh – PKD1 (human) kinase inhibition | actives 0.056% (n = 200,000) | PKD1 kinase fluorescence polarization assay | Q15139 | inhibition, % (test concentration not listed)
# Lmaj promast – Leishmania major promastigote growth inhibition | Leishmania major promastigotes, resazurin fluorescence viability | inhibition, % at 10 µM | actives 9% (n = 200,000) | AID 1063;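 further: promastigotes grown with compound for 44 hours at 28 °C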
# ABCG2 block – human ABCG2 inhibition, ABCB1 as counter-screen | Q9UNQ0 | IgMXP3 cells, JC-1 efflux, flow cytometry | inhibition, % at 6.6 µM | actives 0.1% (n = 190,000) | AID 1325;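 active means inhibition above 80%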;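 further: 0% = DMSO and 100% = nicardipine control wells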
#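 System: two drug-resistant human cell lines, ABCG2 and ABCB1; controls: nicardipine high and DMSO low controls; times: 10 min exposure at 25 °C with rotation, no wash; detection: flow cytometry of retained JC-1 fluorescence; read-out basis: percent efflux inhibition, scaled nicardipine 100% to DMSO 0%; doses: one concentration, 6.6 µM final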
# * hit, by the source's call; . = no result given. Unless noted, no stated cut-off is given here; in the data, active means inhibition above about 50%; inactive means the rest.
SMILES,GSH fluor,Avidin bead fluor,ABCB1 block,PKD1 inh,Lmaj promast,ABCG2 block
O=C(Nc1ccccn1)c1ccc([N+](=O)[O-])o1,14,14,0,-16,99*,2
CCC(C)NCCOc1ccc(C(C)(C)c2ccccc2)cc1 (centres undefined),18,10,1,-6,100*,7
Cc1ccc(S(=O)(=O)C2(C(=O)O)CCCC2)cc1C,6,17,0,2,3,3
COc1ccc(C(=O)/C=C/c2ccccc2F)c(OC(=O)c2ccc([N+](=O)[O-])cc2)c1,7,13,0,-1,91*,3
Cc1cccc(OCCn2c(-c3ccco3)nc3ccccc32)c1,60,12,1,-4,22,3
CC(Cc1cccs1)NC(=S)Nc1ccccc1 (centres undefined),5,9,1,-5,60*,8
CCC(Sc1nc2cc3c(cc2c(=O)n1Cc1ccco1)OCO3)C(=O)Nc1cccc(OC)c1 (centres undefined),8,32,1,-7,96*,2
O=C(Nc1ccc(S(=O)(=O)N2CCCC2)cc1)N1c2ccccc2Sc2ccccc21,24,77*,0,-2,45,0
CC(=O)C(/C=N/c1cc(-c2ccc(C)cc2)nn1-c1ccccc1)=C(\C)O,21,14,0,3,64*,3
Cc1ccc(Nc2ncnc3ccccc23)cc1,10,13,0,-5,36,7
Cc1ccc(C)c(N2CCN(C(=S)Nc3ccc4nc(N5CCN(C)CC5)cc(C)c4c3)CC2)c1,14,14,0,-3,14,3
c1cc2c3c(cccc3c1)C(N1CCN(C3=Nc4cccc5cccc3c45)CC1)=N2,.,.,.,-8,45,.
Cc1cccc(NC(=S)NCC(c2cccnc2)N(C)C)c1 (centres undefined),13,14,0,7,-2,5
O=C(NCC(c1cccnc1)N1CCN(c2ccc(F)cc2)CC1)c1ccc2c(c1)OCO2 (centres undefined),39,5,0,-4,95*,3
Cc1nnsc1C(=O)NC(C)C12CC3CC(CC(C3)C1)C2 (centres undefined),6,7,0,0,-3,0
CC1=C(C(=O)OC2CCCCCC2)C(c2ccc(C)o2)C2=C(CCCC2=O)N1 (centres undefined),21,26,3,-8,25,47
CCCCn1c(SCC(=O)Nc2cc(C(F)(F)F)cc(C(F)(F)F)c2)nnc1C(CC)N(C)C (centres undefined),9,4,14,-3,17,10
O=C(Nc1cc(Oc2ccccc2)cc([N+](=O)[O-])c1)C12CC3CC(C1)CC(n1cnc(Cl)n1)(C3)C2,11,10,2,2,80*,7
O=C(N=Nc1c(O)[nH]c2ccccc12)c1ccccc1NS(=O)(=O)c1cccs1,7,7,0,-19,68*,0
COC(=O)C(C)n1cnc2c(nnn2-c2ccc(OC)cc2)c1=O (centres undefined),32,12,-1,-2,-6,31
CC(C)(c1ccccc1)c1ccc(OCCCN2CCNCC2)cc1,24,12,0,2,100*,1
COc1ccc(-n2ccnc2SCC(=O)NCc2ccc(F)cc2)c(OC)c1,15,12,2,-2,0,7
COC(=O)COc1cccc(NC(=O)c2cccc(C)c2)c1,12,11,0,5,2,13
Cc1ccc(NC(=O)C2CCN(S(=O)(=O)c3c(C)noc3/C=C/c3ccco3)CC2)nc1,16,3,1,-7,16,1
O=C(Nc1cccc(S(=O)(=O)N2CCCC2)c1)c1cc(-c2ccccn2)nc2ccccc12,11,10,2,-1,11,10
SMILES,GSH fluor,Avidin bead fluor,ABCB1 block,PKD1 inh,Lmaj promast,ABCG2 block
Cc1ccc([N+](=O)[O-])cc1N/C=C1\CCCCC1=O,19,8,1,2,5,9
CCCCCNc1nc(N2CCCC2)c2c(c1C#N)CCN(C)C2,6,9,1,1,56*,2
CCOC(=O)c1cccc(Nc2ncnc3ccccc23)c1,37,6,4,-2,47,9
Cc1[nH]c2ccccc2c1/C=N/NC(=S)NC(C)C,18,16,0,0,31,7
COc1ccc(NS(=O)(=O)c2cc(NC(=O)c3ccccc3F)ccc2N2CCCC2)cc1,.,3,.,.,.,.
CCCOc1ccc(S(=O)(=O)NCCN2CCOCC2)c2ccccc12,37,10,2,9,66*,19
CC(=O)c1ccc(OCC(C)C)c(CN2CCCCC2)c1,26,36,1,-11,86*,11
CCn1c(-c2ccccc2)csc1=Nc1ccc(O)cc1,11,3,2,-2,8,10
CCn1cc(C(=O)OCC(=O)OC2CC(C)CCC2C(C)C)c(=O)c2ccc(C)nc21 (centres undefined),8,4,2,-4,79*,9
CCOC(=O)c1c(-c2ccc(C)o2)csc1NC(=S)NC(=O)c1cccs1,3,6,0,-18,75*,0
Cc1nc(/N=C(\N)NC(=O)c2ccccc2)nc2ccccc12,35,6,0,-15,6,3
COc1cccc(C(=O)N2CCN(C3CCC(c4ccccc4)CC3)CC2)c1 (centres undefined),14,40,0,-1,89*,2
CC(C)N1C(=O)/C(=C\c2nc3ccccc3c(=O)n2-c2ccccc2)c2ccccc21,9,7,4,7,99*,1
COc1ccc(NC(=O)c2cc(-c3cccs3)on2)cc1OC,23,23,0,0,-5,14
Cc1cccc2c1NC(=O)C2(c1ccc(O)cc1)c1ccc(O)cc1,15,23,1,1,-6,1
CCCc1ccc(OCC(O)CN2CCN(c3ccccc3)CC2)cc1 (centres undefined),38,2,1,1,94*,1
Cc1cc(=O)c2ccc3ccccc3c2[nH]1,36,5,0,-1,54*,1
CCC(C(=O)Nc1ccc(OC)c(Cl)c1)c1ccccc1 (centres undefined),7,11,0,-6,53*,2
